ChEMBL document CHEMBL1157100, “The alkyl-connected 2-amino-6-vinylpurine (AVP) crosslinking agent for improved selectivity to the cytosine base in RNA” (Bioorg Med Chem, 2010)
The source made the active and inactive calls. No cut-off for these calls is given here.

Experiments:
Format in all cases: nucleic-acid assay
Nucleic Acid [1] = assay: Binding affinity to FAM-tagged 27 mer RNA hairpin loop assessed as crosslinking at 10 uM by PAGE
Outline: (§1)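 Reactive ODN at 10 µM with 1 µM FAM-labeled target DNA or RNA in 100 mM NaCl, 50 mM MES pH 5 plus RNase OUT, mixed at 0 °C and then incubated at 37 °C. Reactions were stopped at set times with formamide/EDTA/bromophenol blue buffer. Products were resolved on 15% denaturing polyacrylamide gel with 7 M urea, and FAM band intensities were quantified to give crosslinking yield.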

Nucleic Acid [2] = assay: Binding affinity to r-(ACGUGAAUUGUUCAACAGUAUGGGCAU)-RNA assessed as melting temperature at 1.5 uM by UV-visible spectrophotometry
Outline: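 Each strand at 1.5 µM: ODN plus complementary 27-mer RNA in 100 mM NaCl, 50 mM MES pH 5. Samples were heated at 85 °C for 10 min and cooled slowly. Melting curves were recorded at 260 nm while warming 20 to 80 °C at 1.0 °C/min to obtain Tm.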

Nucleic Acid [3] = assay: Binding affinity to FAM-tagged r-(CAAGCGGAGAAAYUAAUUGCGGGUCGC)-RNA assessed as crosslinking at 10 uM by alkylation method; outline: as §1

Compound	Activity (Nucleic Acid [1])	Tm (Nucleic Acid [2]) [°C]	Activity (Nucleic Acid [3])
CSCCc1nc(N)nc2c1ncn2CC[C@H]1C[C@H](OP(=O)(O)OC[C@H]2O[C@@H](n3cc(C)c(=O)[nH]c3=O)C[C@@H]2OP(=O)(O)OC[C@H]2O[C@@H](n3cnc4c(N)ncnc43)[C@H](O)[C@@H]2OP(=O)(O)OC[C@H]2O[C@@H](n3cc(C)c(=O)[nH]c3=O)C[C@@H]2OP(CCC#N)N(C(C)C)C(C)C)[C@@H](COP(=O)(O)O[C@H]2C[C@H](n3cc(C)c(=O)[nH]c3=O)O[C@@H]2COP(=O)(O)O[C@H]2C[C@H](n3cc(C)c(=O)[nH]c3=O)O[C@@H]2COP(=O)(O)O[C@H]2[C@@H](O)[C@H](n3cnc4c(N)ncnc43)O[C@@H]2COP(=O)(O)O[C@H]2[C@@H](O)[C@H](n3cnc4c(N)ncnc43)O[C@@H]2COP(=O)(O)O[C@H]2[C@@H](O)[C@H](n3cnc4c(N)ncnc43)O[C@@H]2COP(=O)(O)O[C@H]2[C@@H](O)[C@H](n3ccc(N)nc3=O)O[C@@H]2COP(=O)(O)O[C@H]2C[C@H](n3cc(C)c(=O)[nH]c3=O)O[C@@H]2COP(=O)(O)O[C@H]2[C@@H](O)[C@H](n3cnc4c(N)ncnc43)O[C@@H]2COP(=O)(O)O[C@H]2[C@@H](O)[C@H](n3cnc4c(=O)[nH]c(N)nc43)O[C@@H]2COP(=O)(O)O[C@H]2C[C@H](n3cc(C)c(=O)[nH]c3=O)O[C@@H]2COP(=O)(O)O[C@H]2[C@@H](O)[C@H](n3ccc(N)nc3=O)O[C@@H]2COP(=O)(O)O[C@H]2[C@@H](O)[C@H](n3cnc4c(N)ncnc43)O[C@@H]2COP(=O)(O)O[C@H]2C[C@H](n3cc(C)c(=O)[nH]c3=O)O[C@@H]2COP(=O)(O)O[C@H]2[C@@H](O)[C@H](n3cnc4c(N)ncnc43)O[C@@H]2COP(=O)(O)O[C@H]2C[C@H](n3cc(C)c(=O)[nH]c3=O)O[C@@H]2CO)O1 (stereo partly specified)	Active		
Cc1cn([C@H]2C[C@H](OP(CCC#N)N(C(C)C)C(C)C)[C@@H](COP(=O)(O)O[C@H]3[C@@H](O)[C@H](n4cnc5c(N)ncnc54)O[C@@H]3COP(=O)(O)O[C@H]3[C@@H](O)[C@H](n4cnc5c(N)ncnc54)O[C@@H]3COP(=O)(O)O[C@H]3[C@@H](O)[C@H](n4ccc(N)nc4=O)O[C@@H]3COP(=O)(O)O[C@H]3[C@@H](O)[C@H](n4cnc5c(=O)[nH]c(N)nc54)O[C@@H]3COP(=O)(O)O[C@H]3[C@@H](O)[C@H](n4cnc5c(N)ncnc54)O[C@@H]3COP(=O)(O)O[C@H]3[C@@H](O)[C@H](n4cnc5c(=O)[nH]c(N)nc54)O[C@@H]3COP(=O)(O)O[C@H]3C[C@H](n4cc(C)c(=O)[nH]c4=O)O[C@@H]3COP(=O)(O)O[C@H]3C[C@H](n4cc(C)c(=O)[nH]c4=O)O[C@@H]3COP(=O)(O)O[C@H]3[C@@H](O)[C@H](n4cnc5c(=O)[nH]c(N)nc54)O[C@@H]3COP(=O)(O)O[C@H]3C[C@H](n4cc(C)c(=O)[nH]c4=O)O[C@@H]3COP(=O)(O)O[C@H]3[C@@H](O)[C@H](n4ccc(N)nc4=O)O[C@@H]3COP(=O)(O)O[C@H]3[C@@H](O)[C@H](n4cnc5c(N)ncnc54)O[C@@H]3COP(=O)(O)O[C@H]3C[C@H](n4cc(C)c(=O)[nH]c4=O)O[C@@H]3COP(=O)(O)O[C@H]3[C@@H](O)[C@H](n4cnc5c(N)ncnc54)O[C@@H]3COP(=O)(O)O[C@H]3[C@@H](O)[C@H](n4ccc(N)nc4=O)O[C@@H]3COP(=O)(O)O[C@H]3[C@@H](O)[C@H](n4ccc(N)nc4=O)O[C@@H]3COP(=O)(O)O[C@H]3[C@@H](O)[C@H](n4ccc(N)nc4=O)O[C@@H]3COP(=O)(O)O[C@H]3[C@@H](O)[C@H](n4cnc5c(=O)[nH]c(N)nc54)O[C@@H]3COP(=O)(O)O[C@H]3C[C@H](n4cc(C)c(=O)[nH]c4=O)O[C@@H]3COP(=O)(O)O[C@H]3[C@@H](O)[C@H](n4cnc5c(N)ncnc54)O[C@@H]3CO)O2)c(=O)[nH]c1=O (stereo partly specified)		64.1	
CSCCc1nc(N)nc2c1ncn2[C@H]1C[C@H](OP(=O)(O)OC[C@H]2O[C@@H](n3cc(C)c(=O)[nH]c3=O)C[C@@H]2OP(=O)(O)OC[C@H]2O[C@@H](n3cc(C)c(=O)[nH]c3=O)C[C@@H]2OP(=O)(O)OC[C@H]2O[C@@H](n3cnc4c(=O)[nH]c(N)nc43)[C@H](O)[C@@H]2OP(=O)(O)OC[C@H]2O[C@@H](n3cnc4c(N)ncnc43)[C@H](O)[C@@H]2OP(=O)(O)OC[C@H]2O[C@@H](n3cnc4c(=O)[nH]c(N)nc43)[C@H](O)[C@@H]2OP(=O)(O)OC[C@H]2O[C@@H](n3ccc(N)nc3=O)[C@H](O)[C@@H]2OP(=O)(O)OC[C@H]2O[C@@H](n3cnc4c(N)ncnc43)[C@H](O)[C@@H]2OP(=O)(O)OC[C@H]2O[C@@H](n3cnc4c(N)ncnc43)[C@H](O)[C@@H]2OP(=O)(O)OC[C@H]2O[C@@H](n3cc(C)c(=O)[nH]c3=O)C[C@@H]2OP(CCC#N)N(C(C)C)C(C)C)[C@@H](COP(=O)(O)O[C@H]2C[C@H](n3cc(C)c(=O)[nH]c3=O)O[C@@H]2COP(=O)(O)O[C@H]2[C@@H](O)[C@H](n3ccc(N)nc3=O)O[C@@H]2COP(=O)(O)O[C@H]2[C@@H](O)[C@H](n3cnc4c(N)ncnc43)O[C@@H]2COP(=O)(O)O[C@H]2C[C@H](n3cc(C)c(=O)[nH]c3=O)O[C@@H]2COP(=O)(O)O[C@H]2[C@@H](O)[C@H](n3cnc4c(N)ncnc43)O[C@@H]2COP(=O)(O)O[C@H]2[C@@H](O)[C@H](n3ccc(N)nc3=O)O[C@@H]2COP(=O)(O)O[C@H]2[C@@H](O)[C@H](n3ccc(N)nc3=O)O[C@@H]2COP(=O)(O)O[C@H]2[C@@H](O)[C@H](n3ccc(N)nc3=O)O[C@@H]2COP(=O)(O)O[C@H]2[C@@H](O)[C@H](n3cnc4c(=O)[nH]c(N)nc43)O[C@@H]2COP(=O)(O)O[C@H]2C[C@H](n3cc(C)c(=O)[nH]c3=O)O[C@@H]2COP(=O)(O)O[C@H]2[C@@H](O)[C@H](n3cnc4c(N)ncnc43)O[C@@H]2CO)O1 (stereo partly specified)		53.3	inactive
CSCCc1nc(N)nc2c1ncn2CC[C@H]1C[C@H](OP(=O)(O)OC[C@H]2O[C@@H](n3cc(C)c(=O)[nH]c3=O)C[C@@H]2OP(=O)(O)OC[C@H]2O[C@@H](n3cc(C)c(=O)[nH]c3=O)C[C@@H]2OP(=O)(O)OC[C@H]2O[C@@H](n3cnc4c(=O)[nH]c(N)nc43)[C@H](O)[C@@H]2OP(=O)(O)OC[C@H]2O[C@@H](n3cnc4c(N)ncnc43)[C@H](O)[C@@H]2OP(=O)(O)OC[C@H]2O[C@@H](n3cnc4c(=O)[nH]c(N)nc43)[C@H](O)[C@@H]2OP(=O)(O)OC[C@H]2O[C@@H](n3ccc(N)nc3=O)[C@H](O)[C@@H]2OP(=O)(O)OC[C@H]2O[C@@H](n3cnc4c(N)ncnc43)[C@H](O)[C@@H]2OP(=O)(O)OC[C@H]2O[C@@H](n3cnc4c(N)ncnc43)[C@H](O)[C@@H]2OP(=O)(O)OC[C@H]2O[C@@H](n3cc(C)c(=O)[nH]c3=O)C[C@@H]2OP(CCC#N)N(C(C)C)C(C)C)[C@@H](COP(=O)(O)O[C@H]2C[C@H](n3cc(C)c(=O)[nH]c3=O)O[C@@H]2COP(=O)(O)O[C@H]2[C@@H](O)[C@H](n3ccc(N)nc3=O)O[C@@H]2COP(=O)(O)O[C@H]2[C@@H](O)[C@H](n3cnc4c(N)ncnc43)O[C@@H]2COP(=O)(O)O[C@H]2C[C@H](n3cc(C)c(=O)[nH]c3=O)O[C@@H]2COP(=O)(O)O[C@H]2[C@@H](O)[C@H](n3cnc4c(N)ncnc43)O[C@@H]2COP(=O)(O)O[C@H]2[C@@H](O)[C@H](n3ccc(N)nc3=O)O[C@@H]2COP(=O)(O)O[C@H]2[C@@H](O)[C@H](n3ccc(N)nc3=O)O[C@@H]2COP(=O)(O)O[C@H]2[C@@H](O)[C@H](n3ccc(N)nc3=O)O[C@@H]2COP(=O)(O)O[C@H]2[C@@H](O)[C@H](n3cnc4c(=O)[nH]c(N)nc43)O[C@@H]2COP(=O)(O)O[C@H]2C[C@H](n3cc(C)c(=O)[nH]c3=O)O[C@@H]2COP(=O)(O)O[C@H]2[C@@H](O)[C@H](n3cnc4c(N)ncnc43)O[C@@H]2CO)O1 (stereo partly specified)		49.7	inactive
